How the values were obtained:
L363 cells = test: Cell viability; format: cell-based, Human; settings: L363, 72 h treatment, four replicates ± SEM
Method in brief: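 MTS viability run in quadruplicate at the stated times and doses. Lines were grown in RPMI-1640 with 2 mM L-glutamine, 10% FBS and penicillin/streptomycin at 37 °C, 5% CO2. MTS reagent was added directly for 90 min at 37 °C. Formazan absorbance was read at 500 nm. Viability was normalised to DMSO-treated wells.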

several other cell lines = settings: literature values across several other cell lines ref 33, 34; cited from earlier work

Structure (SMILES): CN(C)c1ccc(Nc2c3ccc(NC(=O)CCN4CCCC4)cc3nc3cc(NC(=O)CCN4CCCC4)ccc23)cc1 [BRACO-19]
- IC50 (L363 cells): 15.3 ± 4.3 µM
- IC50 (several other cell lines): 1 to 13 µM
